Experimental data published in ChEMBL document CHEMBL2177098, “Synthesis and evaluation of novel ¹⁸F labeled 2-pyridinylbenzoxazole and 2-pyridinylbenzothiazole derivatives as ligands for positron emission tomography (PET) imaging of β-amyloid plaques” (J Med Chem, 2012).

Tests used:
[1] = tested on: Lung; experiment: Drug uptake in ICR mouse lung at 370 kBq/100 ul, iv at 60 mins by gamma-counting analysis; assay type: ADME, organism-based; conditions: in vivo, 1 h
How it was run: (§1)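 Male ICR mice (5 weeks, about 20 g) got 18F tracer in saline (370 KBq per 100 μL) via tail vein; n = 5 per time point, killed at 2, 10, 30, 60 min. Organs weighed and γ-counted; percent dose per gram wet tissue from comparison with diluted injectate aliquots.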

[2] = tested on: Brain; experiment: Drug uptake in ICR mouse brain at 370 kBq/100 ul, iv at 60 mins by gamma-counting analysis; assay type: ADME, organism-based; conditions: in vivo, 1 h; how it was run: as §1
[3] = tested on: Blood; experiment: Drug uptake in ICR mouse blood at 370 kBq/100 ul, iv at 10 mins by gamma-counting analysis; assay type: ADME, organism-based; conditions: in vivo; how it was run: as §1
[4] = tested on: Blood; experiment: Drug uptake in ICR mouse blood at 370 kBq/100 ul, iv at 2 mins by gamma-counting analysis; assay type: ADME, organism-based; conditions: in vivo; how it was run: as §1
[5] = tested on: Kidney; experiment: Drug uptake in ICR mouse kidney at 370 kBq/100 ul, iv at 60 mins by gamma-counting analysis; assay type: ADME, organism-based; conditions: in vivo, 1 h; how it was run: as §1
[6] = tested on: Blood; experiment: Drug uptake in ICR mouse blood at 370 kBq/100 ul, iv at 60 mins by gamma-counting analysis; assay type: ADME, organism-based; conditions: in vivo, 1 h; how it was run: as §1
[7] = tested on: Stomach; experiment: Drug uptake in ICR mouse stomach assessed per organ at 370 kBq/100 ul, iv at 30 mins by gamma-counting analysis; assay type: ADME, organism-based; conditions: in vivo, 0.5 h
How it was run: (§2)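 Male ICR mice (5 weeks, about 20 g) got 18F tracer in saline (370 KBq per 100 μL) via tail vein; n = 5 per time point, killed at 2, 10, 30, 60 min. Organs removed and γ-counted against diluted injectate; expressed as % injected dose per organ.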

[8] = tested on: Spleen; experiment: Drug uptake in ICR mouse spleen at 370 kBq/100 ul, iv at 30 mins by gamma-counting analysis; assay type: ADME, organism-based; conditions: in vivo, 0.5 h; how it was run: as §1
[9] = tested on: Spleen; experiment: Drug uptake in ICR mouse spleen at 370 kBq/100 ul, iv at 10 mins by gamma-counting analysis; assay type: ADME, organism-based; conditions: in vivo; how it was run: as §1
[10] = tested on: Heart; experiment: Drug uptake in ICR mouse heart at 370 kBq/100 ul, iv at 60 mins by gamma-counting analysis; assay type: ADME, organism-based; conditions: in vivo, 1 h; how it was run: as §1
[11] = tested on: Brain; experiment: Drug uptake in ICR mouse brain at 370 kBq/100 ul, iv at 2 mins by gamma-counting analysis; assay type: ADME, organism-based; conditions: in vivo; how it was run: as §1
[12] = tested on: Brain; experiment: Drug uptake in wild type C57BL6 mouse brain at 370 KBq/100 ul after 1 hr by autoradiographic analysis; assay type: ADME, tissue-based; conditions: in vitro
How it was run: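 Paraffin brain sections from 12-month-old male control C57BL6 mice were deparaffinized through xylene and graded ethanol, then held in PBS (0.2 M, pH 7.4) for 30 min. They were incubated with the ¹⁸F tracer (370 KBq per 100 μL) for 1 h at room temperature. Sections were washed in 40% EtOH, rinsed with water for 1 min, dried, and exposed to a phosphor plate for 2 h. The same sections were then stained with thioflavin S.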

[13] = tested on: Lung; experiment: Drug uptake in ICR mouse lung at 370 kBq/100 ul, iv at 30 mins by gamma-counting analysis; assay type: ADME, organism-based; conditions: in vivo, 0.5 h; how it was run: as §1
[14] = tested on: Intestine; experiment: Drug uptake in ICR mouse intestine assessed per organ at 370 kBq/100 ul, iv at 30 mins by gamma-counting analysis; assay type: ADME, organism-based; conditions: in vivo, 0.5 h; how it was run: as §2
[15] = tested on: Kidney; experiment: Drug uptake in ICR mouse kidney at 370 kBq/100 ul, iv at 10 mins by gamma-counting analysis; assay type: ADME, organism-based; conditions: in vivo; how it was run: as §1
[16] = tested on: Intestine; experiment: Drug uptake in ICR mouse intestine assessed per organ at 370 kBq/100 ul, iv at 10 mins by gamma-counting analysis; assay type: ADME, organism-based; conditions: in vivo; how it was run: as §2
[17] = tested on: Liver; experiment: Drug uptake in ICR mouse liver at 370 kBq/100 ul, iv at 60 mins by gamma-counting analysis; assay type: ADME, organism-based; conditions: in vivo, 1 h; how it was run: as §1
[18] = tested on: Heart; experiment: Drug uptake in ICR mouse heart at 370 kBq/100 ul, iv at 30 mins by gamma-counting analysis; assay type: ADME, organism-based; conditions: in vivo, 0.5 h; how it was run: as §1
[19] = tested on: Blood; experiment: Drug uptake in ICR mouse blood at 370 kBq/100 ul, iv at 30 mins by gamma-counting analysis; assay type: ADME, organism-based; conditions: in vivo, 0.5 h; how it was run: as §1
[20] = tested on: Brain; experiment: Drug uptake in ICR mouse brain at 370 kBq/100 ul, iv at 10 mins by gamma-counting analysis; assay type: ADME, organism-based; conditions: in vivo; how it was run: as §1
[21] = tested on: Lung; experiment: Drug uptake in ICR mouse lung at 370 kBq/100 ul, iv at 2 mins by gamma-counting analysis; assay type: ADME, organism-based; conditions: in vivo; how it was run: as §1
[22] = tested on: Stomach; experiment: Drug uptake in ICR mouse stomach assessed per organ at 370 kBq/100 ul, iv at 2 mins by gamma-counting analysis; assay type: ADME, organism-based; conditions: in vivo; how it was run: as §2
[23] = tested on: Kidney; experiment: Drug uptake in ICR mouse kidney at 370 kBq/100 ul, iv at 30 mins by gamma-counting analysis; assay type: ADME, organism-based; conditions: in vivo, 0.5 h; how it was run: as §1
[24] = tested on: Liver; experiment: Drug uptake in ICR mouse liver at 370 kBq/100 ul, iv at 30 mins by gamma-counting analysis; assay type: ADME, organism-based; conditions: in vivo, 0.5 h; how it was run: as §1
[25] = tested on: Bone; experiment: Drug uptake in ICR mouse bone at 370 kBq/100 ul, iv at 2 mins by gamma-counting analysis; assay type: ADME, organism-based, Bone element; conditions: in vivo; how it was run: as §1
[26] = tested on: Spleen; experiment: Drug uptake in ICR mouse spleen at 370 kBq/100 ul, iv at 60 mins by gamma-counting analysis; assay type: ADME, organism-based; conditions: in vivo, 1 h; how it was run: as §1
[27] = tested on: Bone; experiment: Drug uptake in ICR mouse bone at 370 kBq/100 ul, iv at 60 mins by gamma-counting analysis; assay type: ADME, organism-based, Bone element; conditions: in vivo, 1 h; how it was run: as §1
[28] = n-Octanol-PBS buffer partition coefficient, log D of the compound at 1.5 MBq after 3 mins at pH 7.4; assay type: physicochemical
How it was run: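 The tracer was partitioned between n-octanol and PBS by vortexing for 3 min at room temperature, then centrifuged for 5 min at 3000 rpm. Samples of the octanol (50 μL) and aqueous (500 μL) layers were counted. log D is the log of the octanol/PBS counts-per-gram ratio. The octanol layer was repartitioned until values were consistent. Measured in triplicate and repeated three times.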

[29] = tested on: Stomach; experiment: Drug uptake in ICR mouse stomach assessed per organ at 370 kBq/100 ul, iv at 60 mins by gamma-counting analysis; assay type: ADME, organism-based; conditions: in vivo, 1 h
How it was run: (§3)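 Normal male ICR mice (5 weeks, about 20 g) received the ¹⁸F tracer in saline (370 KBq per 100 μL) by tail-vein injection. Groups of n = 5 were killed at 2, 10, 30 and 60 min. Organs were removed, weighed and γ-counted against diluted aliquots of the injectate, giving % dose per gram. Stomach and intestine were expressed per organ. The brain ratio is 2 min/60 min uptake. Values are mean ± SD.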

[30] = tested on: Kidney; experiment: Drug uptake in ICR mouse kidney at 370 kBq/100 ul, iv at 2 mins by gamma-counting analysis; assay type: ADME, organism-based; conditions: in vivo; how it was run: as §1
[31] = tested on: Liver; experiment: Drug uptake in ICR mouse liver at 370 kBq/100 ul, iv at 10 mins by gamma-counting analysis; assay type: ADME, organism-based; conditions: in vivo; how it was run: as §1
[32] = tested on: Heart; experiment: Drug uptake in ICR mouse heart at 370 kBq/100 ul, iv at 2 mins by gamma-counting analysis; assay type: ADME, organism-based; conditions: in vivo; how it was run: as §1
[33] = tested on: Liver; experiment: Drug uptake in ICR mouse liver at 370 kBq/100 ul, iv at 2 mins by gamma-counting analysis; assay type: ADME, organism-based; conditions: in vivo; how it was run: as §1
[34] = tested on: Brain; experiment: Ratio of drug uptake in brain at 2 mins to drug uptake in brain at 60 mins in ICR mouse at 370 KBq/100 ul, iv; assay type: ADME, organism-based; conditions: in vivo; how it was run: as §3
[35] = tested on: Spleen; experiment: Drug uptake in ICR mouse spleen at 370 kBq/100 ul, iv at 2 mins by gamma-counting analysis; assay type: ADME, organism-based; conditions: in vivo; how it was run: as §1
[36] = tested on: Lung; experiment: Drug uptake in ICR mouse lung at 370 kBq/100 ul, iv at 10 mins by gamma-counting analysis; assay type: ADME, organism-based; conditions: in vivo; how it was run: as §1
[37] = tested on: Bone; experiment: Drug uptake in ICR mouse bone at 370 kBq/100 ul, iv at 30 mins by gamma-counting analysis; assay type: ADME, organism-based, Bone element; conditions: in vivo, 0.5 h; how it was run: as §1
[38] = tested on: Brain; experiment: Drug uptake in ICR mouse brain at 370 kBq/100 ul, iv at 30 mins by gamma-counting analysis; assay type: ADME, organism-based; conditions: in vivo, 0.5 h; how it was run: as §1
[39] = tested on: Stomach; experiment: Drug uptake in ICR mouse stomach assessed per organ at 370 kBq/100 ul, iv at 10 mins by gamma-counting analysis; assay type: ADME, organism-based; conditions: in vivo; how it was run: as §2
[40] = Displacement of [125I]-IMPY from amyloid beta (1 to 42) fibrils after 2 hrs by gamma-counting analysis
How it was run: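 Competition binding with aggregated Aβ1-42 fibrils and [125I]IMPY (60000−100000 cpm/100 μL) in 0.05% BSA (1 mL total); inhibitors 10⁻⁴−10^−8.5 M in ethanol. Incubated 37 °C for 2 h, then GF/B vacuum filtration with PBS (0.02 M, pH 7.4) washes and γ counting. Three repeats; IC50 converted to Ki by Cheng−Prusoff.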

[41] = tested on: Intestine; experiment: Drug uptake in ICR mouse intestine assessed per organ at 370 kBq/100 ul, iv at 60 mins by gamma-counting analysis; assay type: ADME, organism-based; conditions: in vivo, 1 h; how it was run: as §2
[42] = tested on: Heart; experiment: Drug uptake in ICR mouse heart at 370 kBq/100 ul, iv at 10 mins by gamma-counting analysis; assay type: ADME, organism-based; conditions: in vivo; how it was run: as §1
[43] = tested on: Intestine; experiment: Drug uptake in ICR mouse intestine assessed per organ at 370 kBq/100 ul, iv at 2 mins by gamma-counting analysis; assay type: ADME, organism-based; conditions: in vivo; how it was run: as §2
[44] = tested on: Bone; experiment: Drug uptake in ICR mouse bone at 370 kBq/100 ul, iv at 10 mins by gamma-counting analysis; assay type: ADME, organism-based, Bone element; conditions: in vivo; how it was run: as §1

- Drug uptake [1]: 2.33 % ID/g
- Drug uptake [2]: 1.84 % ID/g
- Drug uptake [3]: 5.44 % ID/g
- Drug uptake [4]: 9.79 % ID/g
- Drug uptake [5]: 3.01 % ID/g
- Drug uptake [6]: 3.79 % ID/g
- Drug uptake [7]: 14.13 %ID
- Drug uptake [8]: 2.59 % ID/g
- Drug uptake [9]: 2.97 % ID/g
- Drug uptake [10]: 2.02 % ID/g
- Drug uptake [11]: 3.26 % ID/g
- Drug uptake [12]: Not Active
- Drug uptake [13]: 3.28 % ID/g
- Drug uptake [14]: 19.57 %ID
- Drug uptake [15]: 5.45 % ID/g
- Drug uptake [16]: 10.4 %ID
- Drug uptake [17]: 4.75 % ID/g
- Drug uptake [18]: 2.62 % ID/g
- Drug uptake [19]: 4.96 % ID/g
- Drug uptake [20]: 2.64 % ID/g
- Drug uptake [21]: 6.69 % ID/g
- Drug uptake [22]: 2.55 %ID
- Drug uptake [23]: 3.88 % ID/g
- Drug uptake [24]: 6.79 % ID/g
- Drug uptake [25]: 1.86 % ID/g
- Drug uptake [26]: 1.47 % ID/g
- Drug uptake [27]: 1.58 % ID/g
- logD at 0.05 h [28]: 3.08
- Drug uptake [29]: 11.34 %ID
- Drug uptake [30]: 6.82 % ID/g
- Drug uptake [31]: 11.6 % ID/g
- Drug uptake [32]: 4.5 % ID/g
- Drug uptake [33]: 12.9 % ID/g
- Ratio [34]: 1.77
- Drug uptake [35]: 3.14 % ID/g
- Drug uptake [36]: 4.59 % ID/g
- Drug uptake [37]: 1.64 % ID/g
- Drug uptake [38]: 1.98 % ID/g
- Drug uptake [39]: 8.98 %ID
- Ki [40]: 5.8 nM
- Drug uptake [41]: 26.66 %ID
- Drug uptake [42]: 3.3 % ID/g
- Drug uptake [43]: 4.68 %ID
- Drug uptake [44]: 0.95 % ID/g
SMILES: CN(C)c1ccc(-c2nc3ccc(OCCOCCOCC[18F])cc3s2)cn1
